The nature of data set [1]: Lipophilicity. In kind it is physicochemical. As to conditions: 1-octanol/sodium phosphate buffer, pH 7.4. The method in brief: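 The 11C-labelled test compound was partitioned between 1-octanol and 0.15 M sodium phosphate buffer, pH 7.4. The aqueous phase left after extraction was analysed by radio-HPLC on C18 with MeOH:H2O:Et3N (92.5:7.5:0.1) at 4.0 mL/min. The result was decay-corrected and corrected for radioligand instability in the buffer.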

Data set [2] in a line: Distribution into cellular blood elements, monkey blood. In kind it is in vitro ADME. The note with it: absence of autologous plasma. The method in brief: (§1)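 Carbon-11 carboxyl-labelled test compound added to freshly drawn heparin-anticoagulated blood. Blood cells were tested with and without autologous plasma, and the fraction of radioactivity bound to cells was determined. Mean ± SD, n = 3.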

Data set [3] can be described thus: Distribution into cellular blood elements, rat blood. In kind it is in vitro ADME. The note with it: absence of autologous plasma. In outline:
as §1

Data set [4] can be described thus: PET imaging in wild type mice, baseline radioactivity uptake. In kind it is in vivo. As to conditions: i.v. injection. In outline:
(§2)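 Mice under 1.5% isoflurane were given about 7.4 MBq of 11C-labelled test compound i.v. via a tail-vein catheter. Vehicle was ethanol/saline 1:9 with ascorbic acid and Tween. Dynamic microPET ran for 100 min and brain time-activity curves were plotted in SUV. Images were reconstructed by Fourier rebinning and 2D OSEM, with no attenuation or scatter correction.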

For data set [5], the system named is P-gp/BCRP. Description: PET imaging in P-gp/BCRP dual knock-out mice. In kind it is in vivo. In outline: as §2
Data set [6] has as its target T1, cPLA2α (Mus musculus, UniProt P47713).
T1 sequence (P47713 1-748): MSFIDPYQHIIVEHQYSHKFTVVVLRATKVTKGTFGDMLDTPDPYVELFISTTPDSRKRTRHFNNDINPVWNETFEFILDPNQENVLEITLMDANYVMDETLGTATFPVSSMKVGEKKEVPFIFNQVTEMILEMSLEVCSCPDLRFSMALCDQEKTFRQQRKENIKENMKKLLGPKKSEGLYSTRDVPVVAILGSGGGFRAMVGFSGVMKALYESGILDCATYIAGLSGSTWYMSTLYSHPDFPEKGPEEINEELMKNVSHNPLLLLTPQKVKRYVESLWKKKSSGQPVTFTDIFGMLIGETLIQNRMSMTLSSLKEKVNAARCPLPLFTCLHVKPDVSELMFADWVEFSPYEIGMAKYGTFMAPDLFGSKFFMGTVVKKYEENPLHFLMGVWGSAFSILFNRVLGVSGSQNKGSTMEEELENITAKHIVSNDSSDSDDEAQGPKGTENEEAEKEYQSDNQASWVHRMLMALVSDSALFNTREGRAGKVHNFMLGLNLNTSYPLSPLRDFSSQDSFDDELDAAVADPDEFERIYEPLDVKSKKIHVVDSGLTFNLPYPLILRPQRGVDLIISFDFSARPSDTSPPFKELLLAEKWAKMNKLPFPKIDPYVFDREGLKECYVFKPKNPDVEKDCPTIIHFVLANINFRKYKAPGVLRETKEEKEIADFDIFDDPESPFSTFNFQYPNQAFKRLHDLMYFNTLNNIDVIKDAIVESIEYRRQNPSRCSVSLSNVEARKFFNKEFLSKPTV
In words: PET imaging in wild type mice with self-block pretreatment. As to conditions: blocking agent 2 mg/kg i.v. 30 min before radioligand. In kind it is in vivo. The method in brief:
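Wild-type mice under 1.5% isoflurane first received unlabelled blocking agent, 2 mg/kg i.v. via tail-vein catheter. Thirty minutes later they were given about 7.4 MBq of 11C-labelled test compound in ethanol/saline (1:9), ascorbic acid and Tween. MicroPET ran for 100 min. Brain time-activity curves were compared with baseline. Reconstruction used FORE/2D OSEM without attenuation or scatter correction.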

For data set [7], the system named is cPLA2α. The note with it: cPLA2α inhibition; ref [19] and [20]; cited from earlier work.
The nature of data set [8]: Stability in aqueous sodium phosphate buffer. In kind it is physicochemical. As to conditions: sodium phosphate buffer 0.15 M, pH 7.4.
Data set [9] is described as follows: Tissue stability in rat brain homogenate. The note with it: room temperature, 30 min. In kind it is in vitro ADME.

Entries after “also recorded” stand apart in the source; their conditions may differ.

The logD is lipophilicity at a set pH, counting ionised and neutral species. As usually defined, the IC50 is the concentration at which inhibition is half-maximal. The molecule `CC(C)C(=O)c1cn(CC(=O)COc2ccc(Oc3ccccc3)cc2)c2ccc(C(=O)O)cc12` [[^11C]1, 3-isobutyryl-1-(2-oxo-3-(4-phenoxyphenoxy)propyl)-1H-indole-5-carboxylic acid] showed a logD in data set [1] of 2.1 ± 0.01. The “Bound to blood cells” value in data set [2] and in data set [3] was “More than 94%” in each case. Moreover, the “Peak radioactivity in brain” value was 0.4 SUV in data set [4] and 0.5 SUV in [5] (P-gp/BCRP dual knock-out mice, i.v. injection). In data set [5] (wild type vs dual knock-out mice brain uptake), the “Efflux transporter (P-gp/BCRP) substrate status” value was “not efflux transporters substrates; also recorded: not a brain P-gp or BRCP efflux transporter substrate”. In data set [6], the “Effect of pretreatment with non-radioactive ligand on brain time-activity curve” value was “did not alter”. For the same molecule, the IC50 in data set [7] was 12 nM.

For `Cc1noc(-c2cn(CC(=O)COc3ccc(Oc4ccccc4)cc3)c3ccc(C(=O)O)cc23)n1` [[^11C]3, 3-(3-methyl-1,2,4-oxadiazol-5-yl)-1-(2-oxo-3-(4-phenoxyphenoxy)propyl)-1H-indole-5-carboxylic acid], in data set [1], the logD is 2.07 ± 0.02. In data set [8], this molecule gave a Stability in buffer of 99.7±0.2%. Further, the IC50 in data set [7] was 6.1 nM.

Turning to `CC(=O)c1cn(CC(=O)COc2ccc(Oc3ccc(C(F)(F)F)cc3)cc2)c2ccc(C(=O)O)cc12` [[^11C]2, 3-acetyl-1-(2-oxo-3-(4-(4-(trifluoromethyl)-phenoxy)phenoxy)propyl)-1H-indole-5-carboxylic acid], in data set [1], the logD was 2.43 ± 0.01. This molecule had a Stability in buffer in data set [8] of 98.4±0.2%. Further, the “Stability in rat brain homogenate” value in data set [9] came out at 97.5%. Also, the IC50 in data set [7] was 10 nM.

As to `CCCCCCCCc1ccc(OCC(=O)Cn2cc(-c3nc(C)no3)c3cc(C(=O)O)ccc32)cc1` [[^11C]4, 3-(3-methyl-1,2,4-oxadiazol-5-yl)-1-(3-(4-octylphenoxy)-2-oxopropyl)-1H-indole-5-carboxylic acid], in data set [1], the logD amounted to 1.94 ± 0.15. The molecule also had a Stability in buffer in data set [8] of 80.3±3.4%. In addition, the “Stability in rat brain homogenate” value in [9] amounted to 104%.

The values above are taken from PMC6077846 (ChemMedChem, 2018).
